Test results taken from ChEMBL document CHEMBL5352453, “Hit-to-lead optimization of a 2-aminobenzimidazole series as new candidates for chagas disease” (Eur J Med Chem, 2023).

Columns and labels:
[1] = tested on: Trypanosoma cruzi; experiment: Antitrypanosomal activity against Trypanosoma cruzi Tulahuen CL2 amastigotes expressing beta galactosidase infected in human MRC5 cells assessed as reduction in parasite burden using chlorophenol red beta-D-galactopyranoside as substrate and measured after 7 days by spectrophotometric analysis; format: functional, organism-based; conditions: Tulahuen CL2, MRC5, 168 h
Method in brief: (§1)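 T. cruzi Tulahuen CL2 β-galactosidase strain grown in MRC-5 cells (MEM, 5% heat-inactivated FCS, 37 °C, 5% CO2). MRC-5 cells (4 x 10^3/well) plus parasites (4 x 10^4/well) exposed 7 days to 4-fold dilutions from 64 µM down; final DMSO <1%. CPRG with Nonidet added, absorbance at 540 nm after 4 h. IC50 calculated against untreated-infected (100%) and non-infected (0%) controls. SI = MRC-5 CC50/IC50.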

[2] = Metabolic stability in CD1 mouse liver microsomes assessed as intrinsic clearance measured upto 60 mins by LC-MS/MS analysis; format: ADME; conditions: read-out: CLH
Method in brief: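 CD1 mouse liver microsomes at 0.25 mg/mL, compound at 0.5 µM, pH 7.4, 37 °C, started with NADPH. Sampled at 0, 5, 10, 20, 30 and 60 min and quenched with acetonitrile:methanol containing tolbutamide. Measured by LC-MS/MS; CLint (k × 1000/0.25, µL/min/mg) derived by non-linear regression of % remaining over time.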

[3] = Selectivity index, ratio of CC50 for cytotoxicity against human MRC5 cells to EC50 for Trypanosoma cruzi Tulahuen CL2 amastigotes expressing beta galactosidase infected in human MRC5 cells; format: toxicity, cell-based; conditions: read-out: Selectivity Index; method in brief: as §1

Row | Structure (SMILES) | IC50 [1] | microsomal CLint [2] | selectivity ratio [3]
1 | O=C(Cc1ccc(Cl)cc1)Nc1nc2ccccc2[nH]1 | > 64 µM |  | 
2 | CCCn1c(NC(=O)Cc2ccc(Cl)cc2)nc2ccccc21 | 1.89 µM | 3090 µL/min/mg | 
3 | CCCn1c(NC(=O)Cc2ccc(Cl)cc2)nc2ccc(F)cc21 | 0.56 µM | 1590 µL/min/mg | 102
4 | CCCn1c(NC(=O)Cc2ccc(F)cc2)nc2ccccc21 | 2.1 µM |  | 
5 | CCCn1c(NC(=O)Nc2ccc(Cl)cc2)nc2ccccc21 | > 64 µM |  | 
6 | CCCn1c(NC(=O)Cc2ccc(F)cc2)nc2ccc(C(=O)NCOC)cc21 | 8.3 µM | 128 µL/min/mg | 7
7 | CC(C)(C)Cn1c(NC(=O)c2cccnc2)nc2cc(F)c(F)cc21 | 0.8 µM | 131 µL/min/mg | > 80
8 | CCCn1c(NC(=O)c2cccnc2)nc2cccnc21 | 4.4 µM | 275 µL/min/mg | > 15
9 | Cn1nncc1C(=O)Nc1nc2ccc(C#N)cc2n1CC(F)(F)F | 24 µM |  | > 3
10 | CN(C)c1ccc(C(=O)Nc2nc3ccc(C#N)cc3n2CC(F)(F)F)cn1 | 8.6 µM |  | > 7
11 | CCCn1c(NC(=O)Cc2ccc(F)cc2)nc2ccc(C(=O)N3CCOCC3)cc21 | 35 µM | 23 µL/min/mg | > 2
12 | N#Cc1ccc2nc(NC(=O)c3ccnc(C(F)(F)F)c3)n(CC(F)F)c2c1 | 0.51 µM |  | 24
13 | CCCn1c(NC(=O)c2ccccn2)nc2cccnc21 | 8.4 µM | 265 µL/min/mg | > 8
14 | CCCn1c(NC(=O)Cc2ccc(F)cc2)nc2ccc(C(=O)O)cc21 | > 64 µM |  | 1
15 | N#Cc1ccc2nc(NC(=O)c3ccc(C(F)(F)F)nc3)n(C3CC3)c2c1 | > 64 µM | 1350 µL/min/mg | 
16 | Cn1ncc(C(=O)Nc2nc3ccc(C#N)cc3n2CC(F)(F)F)n1 | 64 µM |  | 1
17 | Cc1ccc(C(=O)Nc2nc3ccc(C#N)cc3n2CC(F)(F)F)cn1 | 64 µM |  | 1
18 | COCCn1c(NC(=O)c2ccc(C(F)(F)F)nc2)nc2ccc(C#N)cc21 | 64 µM |  | 1
19 | CCCn1c(NC(=O)Cc2ccc(F)cc2)nc2ccc(C(=O)NC)cc21 | 34 µM | 66 µL/min/mg | 1
20 | O=C(Nc1nc2cc(F)ccc2n1C1CCOCC1)c1cccnc1 | 8.5 µM | 26 µL/min/mg | 5

Row | Structure (SMILES) | IC50 [1] | microsomal CLint [2] | selectivity ratio [3]
21 | CCCn1c(NC(=O)c2cccc(C(F)(F)F)n2)nc2cccnc21 | 2.4 µM | 285 µL/min/mg | > 27
22 | O=C(Nc1nc2ccc(F)cc2n1CC(F)(F)F)c1cccnc1 | 4.2 µM | 98 µL/min/mg | 13
23 | O=C(Cc1ccc(Cl)cc1)Nc1nc2ccccc2s1 | > 64 µM |  | 
24 | CCCn1c(CCNC(=O)Cc2ccc(Cl)cc2)nc2ccccc21 | 33 µM |  | 
25 | CCCn1c(NC(=O)c2cccnc2)nc2cc(F)c(F)cc21 | 2.1 µM | 446 µL/min/mg | > 30
26 | O=C(Nc1nc2cncnc2n1CC(F)(F)F)c1ccnc(C(F)(F)F)c1 | 1.1 µM |  | 5
27 | CCCn1c(NC(=O)Cc2ccc(Cl)cc2)nc2ccc(C#N)cc21 | 24 µM | 226 µL/min/mg | > 3
28 | CCCn1c(NC(=O)c2cccc(C(F)(F)F)n2)nc2ccc(F)cc21 | 2.3 µM | 467 µL/min/mg | > 28
29 | Cn1nc(C(F)(F)F)cc1C(=O)Nc1nc2cncnc2n1CC(F)(F)F | 0.59 µM |  | 7
30 | CCCn1c(NC(=O)Cc2cc(F)ccc2F)nc2ccccc21 | 2.2 µM |  | 
31 | CCCn1c(NS(=O)(=O)c2ccc(Br)cc2)nc2ccccc21 | > 64 µM |  | 
32 | N#Cc1ccc2nc(NC(=O)c3cnc(C(F)(F)F)nc3)n(CC(F)(F)F)c2c1 | 0.24 µM |  | 8
33 | CCCn1c(NC(=O)c2cccnc2)nc2ccc(C#N)cc21 | 18 µM | 200 µL/min/mg | > 4
34 | CCCn1c(NC(=O)Cc2ccc(F)cc2)nc2cc(F)c(F)cc21 | 0.53 µM | 399 µL/min/mg | > 121
35 | N#Cc1ccc2nc(NC(=O)c3ccnc(C(F)(F)F)c3)n(CCF)c2c1 | 49 µM |  | 1
36 | CCCn1c(NC(=O)Cc2ccc(F)cc2)nc2ccc(C(=O)OC)cc21 | 0.53 µM | 1250 µL/min/mg | 35
37 | CC(C)(C)Cn1c(NC(=O)c2cccnc2)nc2ccc(C#N)cc21 | 8.7 µM | 87 µL/min/mg | > 7
38 | Cn1nccc1C(=O)Nc1nc2cc(S(C)(=O)=O)ccc2n1CC(F)(F)F | 2.2 µM |  | 6
39 | CCCn1c(NCc2ccc(F)cc2)nc2cc(F)ccc21 | 25 µM |  | 
40 | O=C(Nc1nc2cncnc2n1CC(F)(F)F)c1ccc(C(F)(F)F)nc1 | 0.51 µM |  | 6

Row | Structure (SMILES) | IC50 [1] | microsomal CLint [2] | selectivity ratio [3]
41 | CC(C)(C)Cn1c(NC(=O)c2ccc(C(F)(F)F)nc2)nc2ccc(C#N)cc21 | 52 µM |  | > 1
42 | O=C(Nc1nc2cc(F)ccc2n1C1CCNCC1)c1cccnc1 | 9.2 µM |  | 3
43 | CCCn1c(NC(=O)Cc2ccc(F)cc2)nc2ccc(C(=O)N3CCCC3)cc21 | 8.5 µM |  | > 8
44 | CCCn1c(NC(=O)Cc2cc(F)ccc2F)nc2cc(F)c(F)cc21 | 0.58 µM | 389 µL/min/mg | 52
45 | O=C(Nc1nc2ccc(F)cc2n1CC(F)(F)F)c1ccc(C(F)(F)F)nc1 | 42 µM | 86 µL/min/mg | > 2
46 | N#Cc1ccc2nc(NC(=O)c3cc(C(F)(F)F)nn3CC(=O)O)n(CC(F)(F)F)c2c1 | 64 µM |  | 1
47 | Cn1nccc1C(=O)Nc1nc2cc(CO)ccc2n1CC(F)(F)F | 64 µM |  | 1
48 | CCCn1c(NC(=O)Cc2ccc(F)cc2)nc2c(F)cccc21 | > 64 µM | 715 µL/min/mg | 1
49 | CCCn1c(NC(=O)c2ccc(F)cc2)nc2ccc(F)cc21 | > 64 µM |  | 
50 | O=C(Nc1nc2cncnc2n1CC(F)(F)F)c1cc(C(F)(F)F)n[nH]1 | 7.5 µM |  | 4
51 | CCCn1c(NC(=O)Cc2ccc(Cl)cc2)nc2cc(C(F)(F)F)ccc21 | 0.74 µM | 283 µL/min/mg | 15
52 | O=C(Nc1nc2cc(F)ccc2n1C1CCOCC1)c1ccc(C(F)(F)F)nc1 | 35 µM | 23 µL/min/mg | > 2
53 | N#Cc1ccc2nc(NC(=O)c3ccnn3C3CC3)n(CC(F)(F)F)c2c1 | 0.99 µM |  | 3
54 | Cn1cc(C(=O)Nc2nc3ccc(C#N)cc3n2CC(F)(F)F)cn1 | 64 µM |  | 1
55 | Cc1cc(C(=O)Nc2nc3ccc(C#N)cc3n2CC(F)(F)F)[nH]n1 | 36 µM |  | 1
56 | CCCn1ccnc1NC(=O)Cc1ccc(F)cc1 | 35 µM |  | 
57 | CCCn1c(NC(=O)c2ccc(C(F)(F)F)nc2)nc2cccnc21 | 3.2 µM |  | 15
58 | CCCn1c(NC(=O)Cc2ccc(F)cc2)nc2cccnc21 | 1.3 µM | 1500 µL/min/mg | > 49
59 | O=C(Nc1nc2ccc(F)cc2n1C1CC1)c1cccnc1 | 34 µM | 160 µL/min/mg | > 2
60 | CCCn1c(NC(=O)Cc2ccc(Cl)cc2)nc2cc(F)ccc21 | 0.92 µM | 1510 µL/min/mg | > 70
